Bioassay records from PubChem.
In the library only some 2.8% were active in any assay of this set; here they are far more common.
Wee1 stabilizer: blocks degradation of human Wee1 kinase; reporter increase, % at 5 µM; AID 1321; P30291; actives 1.2% (n = 220,000); HeLa Luc-Wee1K328M stability, luciferase luminescence; 100% = proteasome inhibitor MG132 effect;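 active = activation above the mean of all tested compounds plus 3 SD, set per screening run, cut at about 8.8% in these data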;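 note: cells exposed to compound for 20 h before luminescence read; 0% = DMSO alone and 100% = MG132 at 30 µM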
NCF1 inh: p47phox (human) inhibition; AID 1274; inhibition, % at 24.7 µM; actives 0.53% (n = 220,000); P14598; p47phox/p22phox peptide binding, fluorescence polarization, 2 h;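 note: 0% = p47phox with labelled peptide and 100% = labelled peptide alone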
14-3-3 Bad inh: disrupts binding of bovine 14-3-3 zeta to phospho-Bad peptide. AID 781. TR-FRET 14-3-3zeta/Dy647-pBad peptide displacement, 1 h. inhibition, % at 21.7 µM. actives 0.71% (n = 220,000);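 active = inhibition above about 70%, limit read from the data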;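 note: 0% = full 14-3-3 plus peptide FRET controls and 100% = background without 14-3-3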
eIF4E 4G PPI: inhibitors of eIF4E and eIF4G interaction in translation initiation; P63073+Q04637; TR-FRET eIF4E-eIF4GI(517-606) binding, 2 h; inhibition, % at 21.7 µM; actives 0.37% (n = 220,000); AID 782;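 note: 0% = full FRET control wells and 100% = background wells lacking eIF4GI fragment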
Target sequence (P63073 whole entry, looked up, the tested form may be a part): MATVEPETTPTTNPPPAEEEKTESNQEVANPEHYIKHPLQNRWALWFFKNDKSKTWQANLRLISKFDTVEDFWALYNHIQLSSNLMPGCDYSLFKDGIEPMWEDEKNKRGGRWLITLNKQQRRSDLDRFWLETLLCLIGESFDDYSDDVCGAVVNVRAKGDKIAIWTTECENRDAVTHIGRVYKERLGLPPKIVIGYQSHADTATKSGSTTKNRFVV
Target sequence (Q04637 whole entry, looked up, the tested form may be a part): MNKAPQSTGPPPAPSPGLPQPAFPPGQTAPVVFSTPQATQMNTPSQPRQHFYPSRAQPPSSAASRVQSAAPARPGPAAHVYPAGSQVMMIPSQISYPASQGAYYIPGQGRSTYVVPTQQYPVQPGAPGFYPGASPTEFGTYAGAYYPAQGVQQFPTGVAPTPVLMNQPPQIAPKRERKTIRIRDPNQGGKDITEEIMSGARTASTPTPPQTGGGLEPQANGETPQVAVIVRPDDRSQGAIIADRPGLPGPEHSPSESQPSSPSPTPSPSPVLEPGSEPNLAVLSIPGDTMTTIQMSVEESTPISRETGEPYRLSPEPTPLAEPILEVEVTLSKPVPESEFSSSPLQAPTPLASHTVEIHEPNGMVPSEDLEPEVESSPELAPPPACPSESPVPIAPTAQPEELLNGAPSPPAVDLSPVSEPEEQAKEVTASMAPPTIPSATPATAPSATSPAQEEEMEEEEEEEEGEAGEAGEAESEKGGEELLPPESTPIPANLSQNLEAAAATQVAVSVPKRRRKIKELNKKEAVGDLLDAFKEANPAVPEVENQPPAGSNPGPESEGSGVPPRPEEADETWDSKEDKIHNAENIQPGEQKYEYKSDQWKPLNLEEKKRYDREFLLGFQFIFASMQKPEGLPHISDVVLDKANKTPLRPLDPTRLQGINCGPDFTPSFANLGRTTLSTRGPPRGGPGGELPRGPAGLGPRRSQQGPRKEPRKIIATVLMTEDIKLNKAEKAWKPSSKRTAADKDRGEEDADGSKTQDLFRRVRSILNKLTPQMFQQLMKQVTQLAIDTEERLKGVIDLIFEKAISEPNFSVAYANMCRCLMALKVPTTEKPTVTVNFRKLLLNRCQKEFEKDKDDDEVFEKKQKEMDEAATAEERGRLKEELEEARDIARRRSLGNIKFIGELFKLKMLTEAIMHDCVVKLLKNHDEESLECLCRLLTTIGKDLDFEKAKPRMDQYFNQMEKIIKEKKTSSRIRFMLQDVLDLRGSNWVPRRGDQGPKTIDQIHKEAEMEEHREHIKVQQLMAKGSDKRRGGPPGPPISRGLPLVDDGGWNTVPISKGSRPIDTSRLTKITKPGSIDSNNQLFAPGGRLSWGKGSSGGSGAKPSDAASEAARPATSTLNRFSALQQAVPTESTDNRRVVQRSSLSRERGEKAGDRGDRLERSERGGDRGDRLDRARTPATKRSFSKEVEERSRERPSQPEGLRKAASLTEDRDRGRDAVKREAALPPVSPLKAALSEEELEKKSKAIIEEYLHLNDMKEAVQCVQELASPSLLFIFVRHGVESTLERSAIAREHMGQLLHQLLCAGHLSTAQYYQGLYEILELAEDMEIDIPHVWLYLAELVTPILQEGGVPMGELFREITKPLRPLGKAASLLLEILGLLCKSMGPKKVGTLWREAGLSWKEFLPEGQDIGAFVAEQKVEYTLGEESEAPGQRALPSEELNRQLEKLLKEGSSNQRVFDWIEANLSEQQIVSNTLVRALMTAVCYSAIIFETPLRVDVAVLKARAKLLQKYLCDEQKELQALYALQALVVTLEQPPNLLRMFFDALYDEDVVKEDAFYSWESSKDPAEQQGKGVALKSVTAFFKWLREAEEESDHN
RBBP9 inh: human RBBP9 hydrolase inhibition. inhibition, % at 7.94 µM. actives 0.2% (n = 220,000). recombinant RBBP9, FP-Rh probe fluorescence polarization. O75884;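 active = inhibition above the campaign mean of all tested compounds plus 3 SD, cut at about 14% in these data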;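 note: plate controls were DMSO wells with RBBP9 for no effect and wells lacking RBBP9 protein for full effect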
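Test system: recombinant human RBBP9; Timing: 30 min then 45 min, 25 °C; Detection: fluorescence polarization; Control set: RBBP9 with DMSO as uninhibited control, no-protein wells as full inhibition; Compound dosing: one concentration, 7.94 µM nominal, 0.794% DMSO; Probe or stimulus: FP-Rh activity-based probe, 375 nM before mixing.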
RBBP9 confirm: confirmation of human RBBP9 inhibitors. shares compounds with RBBP9 inh. recombinant RBBP9, FP-Rh probe fluorescence polarization. inhibition, % at 7.94 µM. actives 36% (n = 410). AID 1537;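 active = inhibition above the hit cutoff derived for the primary screen, cut at about 15% in these data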;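 note: 0% = RBBP9 with DMSO and 100% = wells lacking RBBP9 protein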
Active calls of the source: *; . = no result given; [ ] = remark or other dose.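 Rule for the calls, unless noted: active = inhibition above about 30% (limit read from the data); inactive = the rest.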

SMILES | Wee1 stabilizer | NCF1 inh | 14-3-3 Bad inh | eIF4E 4G PPI | RBBP9 inh | RBBP9 confirm
CC1=NNC(=O)C1C(c1ccc(Cl)cc1)C(C#N)C#N (stereo unspecified) | 0.8 | -7.8 | -5.1 | -2.4 | 21.8* | -0.7
O=C(CSc1nnc2n1CCCCC2)Nc1ccc(N2CCOCC2)cc1 | 0.1 | -3.8 | -5.5 | -2.1 | 0.2 | .
Cc1cc(O)ccc1N=Cc1c(C(F)(F)F)[nH][nH]c1=O | -1.0 | -0.2 | -21.9 | -3.3 | 39.4* | 13.7
C#CCOCCOCCOCCNc1nc(N2CCN(C(=O)[C@H]([C@@H](C)CC)n3cc([C@@H](N)Cc4ccc(O)cc4)nn3)CC2)nc(N2CCN(C(=O)[C@H](Cc3cc4ccccc4[nH]3)n3cc([C@@H](N)C(C)CC)nn3)CC2)n1 (stereo partly specified) | -1.5 | 18.6 | 8.2 | -5.0 | -6.4 | .
CCOC(=O)Cn1c(=NC(=O)CSC(C)=O)sc2cc(OC)ccc21 | 0.1 | -20.4 | -16.7 | -2.1 | 2.9 | .
Cc1nc2ccccn2c1/C(O)=C1\C(=O)C(=O)N(CCCN(C)C)C1c1ccc(F)cc1 (stereo unspecified) | 1.6 | . | . | . | -8.4 | .
O=C(NCC1CCCO1)c1cccc(S(=O)(=O)NCc2ccccc2)c1 (stereo unspecified) | 4.5 | -6.3 | -18.3 | -0.4 | 1.7 | .
CC1(C)[C@@H](O)CC[C@]2(C)C3C(O)C=C4[C@H]5C[C@@](C)(CO)CC[C@]5(C)CC[C@]4(C)[C@]3(C)CC[C@@H]12 (stereo partly specified) | . | -4.6 | 2.5 | 14.3 | . | .
COc1ccc(-c2[nH]c(-c3ccccc3)nc2SCC(=O)Nc2nccs2)cc1 | -0.4 | 0.3 | -3.8 | 1.6 | 25.6* | 13.2
CC1Cc2cc(/C(O)=C3/C(=O)C(=O)N(CCCn4ccnc4)C3c3ccncc3)ccc2O1 (stereo unspecified) | 0.4 | -12.6 | 33.2 | -3.7 | 14.4* | 4.3
CCOc1ccc(Cc2nc(N)nc(N)n2)cc1 | 6.9 | -22.1 | 3.8 | 3.6 | 2.4 | .
O=C1OC(/C(=C\Nc2ccccc2)[N+](=O)[O-])c2ccccc21 (stereo unspecified) | -1.1 | -13.1 | -3.3 | -4.2 | -0.4 | .
NNC(=O)c1cnn(Cc2ccccc2)c1N | 0.4 | 9.9 | -2.6 | 0.7 | -2.5 | .
COc1cc(C2C(C(=O)OC(C)C)=C(C)Nc3[nH]c(=O)[nH]c(=O)c32)ccc1O (stereo unspecified) | 2.4 | -3.4 | 6.9 | 0.7 | 17.1* | 5.3
COc1ccc(-n2nnc3c(=O)n(C/C=C/c4ccccc4)cnc32)cc1 | 2.7 | -1.6 | 7.1 | -25.8 | 15.2* | 9.9
O=C(Nc1nnc(C2=COCCO2)o1)c1ccc(Cc2ccccc2)cc1 | 3.5 | -19.1 | -14.8 | -9.3 | 17.5* | 5.4
CCN=C1S/C(=C\c2cc(OCC)c(O)cc2Br)C(=O)N1CC | -1.1 | 4.1 | -8.7 | 1.4 | 24.1* | 5.9
Cc1nc2ccccc2n1C(=O)c1ccc(Cl)cc1[N+](=O)[O-] | -1.4 | 2.4 | 5.5 | 3.8 | -3.5 | .
CCCCN(C(=O)c1cc2ccccc2o1)c1c(N)n(CC(C)C)c(=O)[nH]c1=O | 6.2 | 0.5 | -3.8 | 0.4 | 19.8* | -0.4
COc1ccc(OC)c(NC(=S)NCc2ccco2)c1 | 3.2 | . | . | . | -7.1 | .
COc1cc2[nH]c(=O)n(CCC(=O)NCCCN3CCN(c4ccccc4F)CC3)c(=O)c2cc1OC | -0.8 | 0.3 | 5.9 | 4.2 | -9.3 | .
CCOC(=O)N1CCN(C(=O)C2CCCCC2)CC1 | -2.1 | -2.5 | 0.8 | -8.7 | 0.2 | .
CC(C)C(=O)Nc1nnc(CCN2CCCCC2)s1 | 2.1 | 9.5 | 21.2 | -3.3 | -5.2 | .
O=C(CN1CCNCC1)Nc1ccc(Oc2ccccc2)cc1 | -1.6 | -3.3 | 10.9 | -3.9 | 15.3* | 23.6*
CC(=O)N(c1ccc2oc(=O)sc2c1)S(=O)(=O)c1ccccc1 | -0.2 | -3.4 | -6.8 | 4.9 | 17.3* | 4.5
SMILES | Wee1 stabilizer | NCF1 inh | 14-3-3 Bad inh | eIF4E 4G PPI | RBBP9 inh | RBBP9 confirm
Cc1ccc(C)n1-c1ccc(N2CCOCC2)c([N+](=O)[O-])c1 | 1.1 | -8.4 | 2.3 | -1.8 | 15.8* | 9.1
COc1ccc(C2Nc3ccccc3C(=O)N2NS(=O)(=O)c2ccccc2)cc1OC (stereo unspecified) | -0.8 | 7.6 | -5.2 | -5.6 | 6.5 | .
NC1=NC(=O)CC(C(=O)NCc2ccccc2)S1 (stereo unspecified) | -2.2 | -5.2 | -8.7 | 0.1 | 14.5* | 9.0
Cc1ccc2c(c1)c1ccc3c(c1n2C)C(=O)C=CC3=O | -1.6 | 4.9 | 6.5 | 6.5 | 4.9 | .
O=C(O[C@@H]1OC2COC(=O)c3cc(O)c(O)c(O)c3-c3c(cc(O)c(O)c3O)C(=O)O[C@@H]([C@H]1O)[C@@H]2O)c1cc(O)c(O)c(O)c1 | 9.7* | -4.5 | 52.9 | 22.1 | 19.3* | 31.5*
O=C1C(CSCc2ccccc2)NC(=S)N1c1ccccc1 (stereo unspecified) | -2.8 | -20.9 | 0.1 | -4.8 | 29.9* | 19.6*
COc1ccc(CNC(C)C(=O)Nc2ccc3ccccc3c2)cc1OC (stereo unspecified) | -0.6 | 0.3 | -8.5 | -5.4 | 9.3 | .
Cc1ccc(C)c(NC(=O)Cn2cnc3c(oc4ccccc43)c2=O)c1 | 3.4 | -12.1 | -7.1 | 4.4 | -3.3 | .
COc1ccc(C2C(C#N)=C(N)Oc3c2c(C)nn3-c2ccccc2)cc1Cn1nc(C)c([N+](=O)[O-])c1C (stereo unspecified) | -2.9 | -4.3 | -2.1 | 0.4 | 18.2* | 5.3
COc1ccc(-n2c(SCC(N)=O)nnc2-c2cccnc2)cc1 | 2.2 | 0.6 | -10.5 | 0.5 | -0.9 | .
Cc1c(O)ccc(C(=O)CN2CCN(Cc3ccc4c(c3)OCO4)CC2)c1O | 10.9* | -6.6 | 0.7 | 10.5 | 68.4* | 7.7
COC(=O)c1cc(NC2c3ncccc3C(=O)N2Cc2ccccc2)cc(C(=O)OC)c1 (stereo unspecified) | -3.2 | 14.9 | 4.2 | 4.0 | 4.3 | .
NCCCC[C@@H]1NC(=O)[C@H](CCC(=O)O)NC(=O)c2cc([N+](=O)[O-])cc(I)c2SC[C@@H](C(=O)NCC(N)=O)NC1=O | 1.5 | -1.5 | 48.4 | 5.0 | -10.9 | .
O=C(/C=N/O)Nc1ccc2sc3ccccc3c2c1 | -4.6 | -12.8 | -4.1 | 5.3 | 53.2* | 71.9*
Cc1ccn2c(Nc3ccc4c(c3)OCO4)c(-c3ccc(O)cc3)nc2c1 | 3.6 | -0.8 | 2.0 | 11.0 | 17.4* | 27.8*
COC(=O)/C(C#N)=C/c1ccc(OC(=O)c2ccccn2)cc1 | -0.3 | -5.5 | -1.5 | 7.8 | -2.2 | .
Cc1cc2ccccc2nc1SCC(=O)N1c2ccccc2CC1C (stereo unspecified) | 2.2 | -13.3 | 2.2 | -6.9 | 14.4* | -2.2
Cc1cc(O)ccc1Nc1nc2ccccc2nc1Nc1ccc(O)cc1C | -1.8 | 56.0* | 59.1 | 1.3 | 20.7* | 11.1
O=C(NCCc1ccccc1)c1nc2c(nnn2Cc2ccccc2Cl)c(=O)[nH]1 | -1.1 | -11.6 | 9.3 | 0.6 | -3.8 | .
COc1ccc(C(=O)NCC(=O)OCC(=O)Nc2cc([N+](=O)[O-])ccc2F)cc1 | -1.8 | -8.6 | 7.3 | -0.4 | -1.0 | .
CC(=O)Nc1ccc2nc(NC(=O)CCc3ccccc3)sc2c1 | -3.4 | -20.0 | -4.4 | 1.6 | -5.9 | .
CCN1C(=O)c2cccc3c(NC(=O)c4cccc(N5C(=O)CCC5=O)c4)ccc1c23 | 0.8 | 1.7 | 15.6 | -4.2 | -9.3 | .
Cc1cccc(/C=C2/SC(=O)N(Cc3ccccc3Cl)C2=O)n1 | 2.2 | -14.3 | -12.1 | 0.8 | -6.7 | .
O=C(CSc1nnc(-c2ccc(F)cc2)o1)c1ccc2c(c1)OCCO2 | -3.4 | -1.0 | 0.0 | -15.0 | -9.9 | .
COc1cc2[nH]c(=S)nc(Nc3ccc(NC(C)=O)cc3)c2cc1OC | -2.3 | -11.5 | -9.9 | -1.8 | 29.1* | 51.7*
COc1ccc(NC(=S)NCc2ccco2)c(OC)c1 | 7.1 | -7.1 | -7.5 | -1.6 | 17.2* | 8.7
